Assay results as given in ChEMBL document CHEMBL3286113, “New potent antibacterial oxazolidinone (MRX-I) with an improved class safety profile” (J Med Chem, 2014).
Converted amounts (≈) assume the structure as drawn.

Key:
Staphylococcus aureus [1] = test: Antibacterial activity against Staphylococcus aureus measured after 4 serial passages; assay type: functional
Streptococcus pyogenes [2] = test: Antibacterial activity against Streptococcus pyogenes isolate 556; assay type: functional
Staphylococcus aureus [3] = test: Antibacterial activity against methicillin-sensitive Staphylococcus aureus ATCC 29213 in po dosed mouse thigh infection model; assay type: functional, organism-based; settings: Thigh muscle
Summary of the method: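 Mouse thigh infection with S. aureus ATCC29213 (MSSA), 10 animals per dosing group. Oral doses were 5, 10, 20, 40 and 80 mg/kg. The read-out was log CFU per thigh after treatment, and the reduction (ΔLogCFU/thigh) was reported.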

Rattus norvegicus [4] = test: Toxicity in female rat assessed as effect on reticulocyte count at 20 mg/kg/day, po bid administered for 4 weeks (reference value: 1.48%); assay type: organism-based; design: route oral; settings: in vivo, 672 h
[5] = Tmax in human at 800 mg, po administered as single dose with meal measured on day 15; assay type: ADME, organism-based; settings: in vivo
Summary of the method: (§1)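 Randomized, double-blind, placebo-controlled multiple-dose study in 32 healthy subjects, half male and half female. Dosing was 600 or 800 mg orally with a meal, 28 doses over 15 days. A single dose was given on days 1 and 15 for full PK, with Q12h (BID) dosing on days 2−14.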

[6] = Half life in female rat at 15 mg/kg, po; assay type: ADME, organism-based; design: dose 15 mg/kg, route oral; settings: in vivo
Staphylococcus aureus [7] = test: Antibacterial activity against methicillin-resistant Staphylococcus aureus isolate 0612 in po dosed mouse systemic infection model; assay type: functional; settings: isolate 0612, po
[8] = Clastogenicity in CHL cells assessed as induction of structural chromosomal aberration at 50 to 400 ug/mL measured over 6 hrs in absence of metabolic activation; assay type: toxicity, cell-based, Cricetulus griseus; settings: chinese hamster
Summary of the method: (§2)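 Chinese hamster lung cells scored for structural chromosome aberrations with or without metabolic activation. Exposure was 50–400 μg/mL over 6 h, or 25–200 μg/mL over 24 h.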

Staphylococcus aureus [9] = test: Antibacterial activity against Staphylococcus aureus assessed as time required for growth inhibition; assay type: functional
[10] = Clastogenicity in CHL cells assessed as induction of structural chromosomal aberration at 50 to 400 ug/mL measured over 6 hrs in presence of metabolic activation; assay type: toxicity, cell-based, Cricetulus griseus; settings: chinese hamster; summary of the method: as §2
Streptococcus pyogenes [11] = test: Antibacterial activity against Streptococcus pyogenes isolate 556 in po dosed mouse systemic infection model; assay type: functional; settings: isolate 556, po
[12] = Cmax in female rat at 5 mg/kg, po; assay type: ADME, organism-based; design: dose 5 mg/kg, route oral; settings: in vivo
[13] = Cmax in female rat at 45 mg/kg, po; assay type: ADME, organism-based; design: dose 45 mg/kg, route oral; settings: in vivo
Cytochrome P450 1A2 = Cytochrome P450 1A2 (Homo sapiens, UniProt P05177); test: Inhibition of CYP1A2 (unknown origin) at 1 to 200 uM; assay type: ADME
Sequence of Cytochrome P450 1A2 (P05177 whole entry): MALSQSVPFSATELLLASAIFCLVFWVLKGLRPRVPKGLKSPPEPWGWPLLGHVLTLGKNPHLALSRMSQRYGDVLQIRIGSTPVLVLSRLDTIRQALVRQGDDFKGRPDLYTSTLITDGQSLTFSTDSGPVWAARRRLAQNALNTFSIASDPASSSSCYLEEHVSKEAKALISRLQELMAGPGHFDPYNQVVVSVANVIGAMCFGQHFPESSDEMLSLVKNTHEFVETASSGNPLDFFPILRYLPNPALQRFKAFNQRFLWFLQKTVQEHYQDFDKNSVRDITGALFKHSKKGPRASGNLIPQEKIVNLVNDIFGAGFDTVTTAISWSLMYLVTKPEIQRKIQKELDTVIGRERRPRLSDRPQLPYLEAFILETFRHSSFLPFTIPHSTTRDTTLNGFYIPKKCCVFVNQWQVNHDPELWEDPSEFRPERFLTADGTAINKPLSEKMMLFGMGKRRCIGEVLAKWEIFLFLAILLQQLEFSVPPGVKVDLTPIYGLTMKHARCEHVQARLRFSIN

Rattus norvegicus [14] = test: Toxicity in female rat assessed as effect on mean corpuscular volume at 100 mg/kg/day, po bid administered for 4 weeks (reference value: 53.72 fL); assay type: organism-based; design: route oral; settings: in vivo, 672 h
Rattus norvegicus [15] = test: Toxicity in female rat assessed as effect on neutrophil count at 100 mg/kg/day, po bid administered for 4 weeks (reference value: 22.4%); assay type: organism-based; design: route oral; settings: in vivo, 672 h
[16] = Cmax in fasted human at 300 mg, po administered as single dose; assay type: ADME, organism-based; design: dose 300 mg, route oral; settings: in vivo
Summary of the method: (§3)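 Healthy volunteers (12; six of each sex) in a three-period Latin-square crossover. Each received single oral doses of 300, 600 and 900 mg under fasting conditions, with a 1-week washout between doses. Parameters from a noncompartmental model.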

[17] = Tmax in human at 600 mg, po administered as single dose with meal measured on day 1; assay type: ADME, organism-based; settings: in vivo; summary of the method: as §1
[18] = system: Staphylococcus epidermidis; test: Antibacterial activity against methicillin-resistant Staphylococcus epidermidis; assay type: functional
Homo sapiens [19] = test: Toxicity in fasted human at 50 to 1800 mg, po; assay type: organism-based; settings: in vivo
Summary of the method: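 Randomized, double-blind, placebo-controlled single ascending dose study in healthy Chinese subjects under fasting conditions. Eight groups received single oral doses of 50, 100, 200, 400, 800, 1200, 1600 or 1800 mg, with tolerability assessed.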

Streptococcus pneumoniae = test: Antibacterial activity against Streptococcus pneumoniae assessed as time required for growth inhibition; assay type: functional
Enterococcus faecium = test: Bacteriostatic activity against vancomycin-resistant Enterococcus faecium; assay type: functional
Rattus norvegicus [20] = test: Toxicity in female rat assessed as effect on mean corpuscular hemoglobin level at 100 mg/kg/day, po bid administered for 4 weeks (reference value: 19.5 pg); assay type: organism-based; design: route oral; settings: in vivo, 672 h
[21] = AUC (0 to t) in female rat at 5 mg/kg, po; assay type: ADME, organism-based; design: dose 5 mg/kg, route oral; settings: plasma
Summary of the method: (§4)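 Rat PK by gender, with single oral doses of 5, 15 and 45 mg/kg and an iv dose of 5 mg/kg. Tmax, Cmax, T1/2 and AUC0−t were reported per gender.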

Cytochrome P450 2D6 = Cytochrome P450 2D6 (Homo sapiens, UniProt P10635); test: Inhibition of CYP2D6 (unknown origin) at 1 to 200 uM; assay type: ADME
Sequence of Cytochrome P450 2D6 (P10635 whole entry): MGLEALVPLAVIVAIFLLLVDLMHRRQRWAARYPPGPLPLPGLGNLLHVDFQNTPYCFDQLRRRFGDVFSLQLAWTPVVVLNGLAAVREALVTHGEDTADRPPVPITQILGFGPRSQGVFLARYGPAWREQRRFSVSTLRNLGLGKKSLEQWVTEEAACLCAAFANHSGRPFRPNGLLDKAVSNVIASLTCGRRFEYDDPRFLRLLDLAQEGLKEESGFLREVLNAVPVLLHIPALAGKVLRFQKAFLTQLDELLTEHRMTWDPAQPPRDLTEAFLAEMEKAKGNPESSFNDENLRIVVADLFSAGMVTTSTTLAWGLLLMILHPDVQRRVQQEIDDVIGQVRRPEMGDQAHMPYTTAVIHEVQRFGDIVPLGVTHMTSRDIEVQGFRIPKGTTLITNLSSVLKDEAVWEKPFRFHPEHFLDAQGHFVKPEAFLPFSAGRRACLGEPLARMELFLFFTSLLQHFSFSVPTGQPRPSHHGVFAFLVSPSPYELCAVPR

Staphylococcus aureus [22] = test: Antibacterial activity against Staphylococcus aureus; assay type: functional
Staphylococcus aureus [23] = test: Antibacterial activity against Staphylococcus aureus measured after 5 serial passages; assay type: functional
[24] = Elimination half life in fasted human at 900 mg, po administered as single dose; assay type: ADME, organism-based; settings: in vivo, read-out: beta t1/2 (converted); summary of the method: as §3
[25] = AUC (0 to t) in male rat at 5 mg/kg, po; assay type: ADME, organism-based; design: dose 5 mg/kg, route oral; settings: plasma; summary of the method: as §4
Mus musculus = test: Dose normalized AUC (0 to t) in po dosed mouse; assay type: ADME, organism-based; settings: in vivo
[26] = Toxicity in po dosed rat administered as bid for 4 weeks; assay type: organism-based; settings: in vivo
Rattus norvegicus [27] = test: Toxicity in female rat assessed as effect on hemoglobin level at 20 mg/kg/day, po bid administered for 4 weeks (reference value: 141.8 g/L); assay type: organism-based; design: route oral; settings: in vivo, 672 h
Rattus norvegicus [28] = test: Toxicity in female rat assessed as effect on hematocrit level at 200 to 300 mg/kg/day, po bid administered for 4 weeks (reference value: 39.08%); assay type: organism-based; design: route oral; settings: in vivo, 672 h
Rattus norvegicus [29] = test: Toxicity in female rat assessed as effect on neutrophil count at 200 to 300 mg/kg/day, po bid administered for 4 weeks (reference value: 22.4%); assay type: organism-based; design: route oral; settings: in vivo, 672 h
Rattus norvegicus [30] = test: Toxicity in female rat assessed as effect on mean corpuscular hemoglobin level at 20 mg/kg/day, po bid administered for 4 weeks (reference value: 19.5 pg); assay type: organism-based; design: route oral; settings: in vivo, 672 h
Homo sapiens [31] = test: Toxicity in human assessed as change in reticulocyte count at 600 to 800 mg, po administered as single dose with meal on day 1 and day 15 followed by bid with meal on day 2 to day 14 measured during compound treatment; assay type: organism-based; settings: in vivo
[32] = Half life in po dosed rat; assay type: ADME, organism-based; settings: in vivo
Rattus norvegicus [33] = test: Toxicity in rat assessed as mortality at 200 mg/kg, po bid administered for 4 weeks measured on day 14; assay type: organism-based; design: dose 200 mg/kg, route oral; settings: in vivo, 672 h
Summary of the method: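 Rats, 10 per gender per group, given drug orally twice daily at 20, 100 and 200/300 mg/kg/day for 4 weeks, then a 4-week recovery period. The top dose of 200 mg/kg/day was raised to 300 mg/kg/day on day 15. The comparator was dosed the same way at 100 and 200 mg/kg/day. Monitoring covered mortality, body weight, hematology and bone marrow, with blood taken for TK on days 1, 14 and 28.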

Staphylococcus aureus [34] = test: Antibacterial activity against methicillin-sensitive Staphylococcus aureus isolate 15 in po dosed mouse systemic infection model; assay type: functional; settings: isolate 15, po
[35] = system: Streptococcus dysgalactiae subsp. equisimilis; test: Antibacterial activity against Streptococcus equisimilis; assay type: functional

## O=C1C=CN(c2c(F)cc(N3C[C@H](CNc4ccon4)OC3=O)c(F)c2F)CC1 [CONTEZOLID]
Staphylococcus aureus [1]
  MIC: 2 µg/mL (≈ 4.9 µM)
Streptococcus pyogenes [2]
  MIC: 1 µg/mL (≈ 2.45 µM)
Staphylococcus aureus [3]
  Activity: Dose-dependent effect
Rattus norvegicus [4]
  Activity: 1.3%
[5]
  Tmax: 0.57 h
[6]
  half-life: 1.47 h
Staphylococcus aureus [7]
  ED50: 7.2 mg/kg
[8]
  Activity: Non-toxic
Staphylococcus aureus [9]
  Time: 1.6 h
[10]
  Activity: Non-toxic
Streptococcus pyogenes [11]
  ED50: 8.9 mg/kg
[12]
  Cmax: 9390 ng/mL
[13]
  Cmax: 50000 ng/mL
Cytochrome P450 1A2
  inhibition (INH): Not Active
Rattus norvegicus [14]
  Activity: 54.78 fL
Rattus norvegicus [15]
  Activity: 18.4%
[16]
  Cmax: 8070 ng/mL
[17]
  Tmax: 0.65 h
[18]
  MIC50: 0.25 µg/mL (≈ 0.612 µM)
  MIC90: 0.5 µg/mL (≈ 1.22 µM)
Homo sapiens [19]
  Activity: Non-toxic
Streptococcus pneumoniae
  Time: 1.8 h
Enterococcus faecium
  MIC: 1 µg/mL (≈ 2.45 µM)
  MIC50: 1 µg/mL (≈ 2.45 µM)
  MIC90: 1 µg/mL (≈ 2.45 µM)
Rattus norvegicus [20]
  Activity: 20.28 pg
[21]
  AUC(0-t): 31500 ng·h/mL
Cytochrome P450 2D6
  inhibition (INH): Not Active
Staphylococcus aureus [22]
  MIC: 2 µg/mL (≈ 4.9 µM)
Staphylococcus aureus [23]
  MIC: 2 µg/mL (≈ 4.9 µM)
[24]
  half-life: 4.9 h
[25]
  AUC(0-t): 10200 ng·h/mL
Mus musculus
  AUCt/dose: 1654 ng·h/mL/mg/kg
[26]
  NOAEL at 672 h: 100 mg/kg/day
Rattus norvegicus [27]
  Activity: 137.8 g/L
Rattus norvegicus [28]
  Activity: 30.6%
Rattus norvegicus [29]
  Activity: 26.4%
Rattus norvegicus [30]
  Activity: 20.2 pg
Homo sapiens [31]
  Activity: Non-toxic
[32]
  half-life: 1.5 h
Rattus norvegicus [33]
  Activity: Toxic
Staphylococcus aureus [34]
  ED50: 5.7 mg/kg
[35]
  MIC: 1 µg/mL (≈ 2.45 µM)
  MIC50: 1 µg/mL (≈ 2.45 µM)
  MIC90: 1 µg/mL (≈ 2.45 µM)
